Experimental data published in ChEMBL document CHEMBL2146385, “Synthesis and antiviral evaluation of bis(POM) prodrugs of (E)-[4'-phosphono-but-2'-en-1'-yl]purine nucleosides” (Eur J Med Chem, 2012).
pEC50, pIC50: −log10 of the molar value. Activity calls are given as the source filed them. No cut-off for these calls is given here.

How the values were obtained:
Vaccinia virus = experiment: Antiviral activity against Vaccinia virus infected in HEL assessed as inhibition of virus-induced cytopathicity after 3 days; type: functional, organism-based; settings: Orthopoxvirus vaccinia, 72 h
Influenza A virus [1] = experiment: Antiviral activity against Influenza A virus H1N1 infected in MDCK assessed as inhibition of virus-induced cytopathicity after 3 days; type: functional, organism-based
[2] = Cytotoxicity against HEL assessed as minimum compound concentration causes microscopically detectable alteration of cell morphology after 3 days; type: cell-based; settings: human, HEL cells
[3] = test system: Human immunodeficiency virus 2; experiment: Antiviral activity against HIV2 ROD infected in human CEM cells assessed as inhibition of virus-induced giant cell formation after 4 days; type: functional, organism-based; settings: Human immunodeficiency virus 2, ISOLATE ROD, CCRF-CEM, 96 h
Procedure, shortened: (§1)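 Human CEM cells (~3×10^5 cells/cm3) were infected with 100 CCID50 of HIV-1(IIIB) or HIV-2(ROD) per ml and seeded into wells containing compound dilutions. After 4 days at 37 °C, giant cell formation was examined microscopically.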

[4] = test system: Mammalian orthoreovirus 1; experiment: Antiviral activity against Reovirus-1 infected in african green monkey Vero assessed as inhibition of virus-induced cytopathicity after 3 days; type: functional, organism-based
Procedure, shortened: (§2)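 Confluent cell monolayers infected with 100 CCID50 of virus in the presence of test compound at 100, 20,... μM. Cytopathicity was scored once it was complete in untreated infected controls.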

CCRF-CEM = experiment: Cytotoxicity against human CEM cells; type: cell-based
[5] = test system: Vesicular stomatitis virus; experiment: Antiviral activity against Vesicular stomatitis virus infected in MDCK assessed as inhibition of virus-induced cytopathicity after 3 days; type: functional, organism-based
Sindbis virus = experiment: Antiviral activity against Sindbis virus infected in african green monkey Vero assessed as inhibition of virus-induced cytopathicity after 3 days; type: functional, organism-based; procedure, shortened: as §2
HeLa = experiment: Cytotoxicity against human HeLa cells; type: cell-based
Influenza A virus [6] = experiment: Antiviral activity against Influenza A virus H3N2 infected in MDCK assessed as inhibition of virus-induced cytopathicity after 3 days; type: functional, organism-based
[7] = Selectivity index, ratio of CC50 for human CEM cells to EC50 for HIV2 ROD; type: toxicity, cell-based, CCRF-CEM; settings: read-out: Ratio CC50/EC50
[8] = test system: Vesicular stomatitis virus; experiment: Antiviral activity against Vesicular stomatitis virus infected in human HeLa assessed as inhibition of virus-induced cytopathicity after 3 days; type: functional, organism-based
[9] = test system: Human immunodeficiency virus 1; experiment: Antiviral activity against HIV1 3B infected in human CEM cells assessed as inhibition of virus-induced giant cell formation after 4 days; type: functional, organism-based; settings: Human immunodeficiency virus 1, 3B, CCRF-CEM, 96 h; procedure, shortened: as §1
[10] = test system: Respiratory syncytial virus; experiment: Antiviral activity against Respiratory syncytial virus infected in human HeLa assessed as inhibition of virus-induced cytopathicity after 3 days; type: functional, organism-based; procedure, shortened: as §2
Human respirovirus 3 = experiment: Antiviral activity against Parainfluenza-3 virus infected in african green monkey Vero assessed as inhibition of virus-induced cytopathicity after 3 days; type: functional, organism-based; procedure, shortened: as §2
Coxsackievirus B4 = experiment: Antiviral activity against Coxsackievirus B4 infected in human HeLa assessed as inhibition of virus-induced cytopathicity after 3 days; type: functional, organism-based; procedure, shortened: as §2
[11] = Cytotoxicity against HEL after 3 days; type: cell-based; settings: human, HEL cells
Procedure, shortened: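 HEL cells were seeded at 5×10^3 cells/well and allowed to grow for 24 h, then given medium with varying compound concentrations. After 3 days at 37 °C, cells were counted with a Coulter counter.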

Human alphaherpesvirus 2 = experiment: Antiviral activity against HSV2 G infected in HEL assessed as inhibition of virus-induced cytopathicity after 3 days; type: functional, organism-based; settings: Human alphaherpesvirus 2, strain G, 72 h; procedure, shortened: as §2
Human alphaherpesvirus 1 [12] = experiment: Antiviral activity against acyclovir-resistant thymidine kinase deficient HSV1 KOS infected in HEL assessed as inhibition of virus-induced cytopathicity after 3 days; type: functional, organism-based; settings: Human alphaherpesvirus 1, KOS, 72 h
Influenza B virus = experiment: Antiviral activity against Influenza B virus infected in MDCK assessed as inhibition of virus-induced cytopathicity after 3 days; type: functional, organism-based
L1210 = experiment: Cytotoxicity against mouse L1210 cells; type: cell-based
Punta Toro virus = experiment: Antiviral activity against Punta Toro virus infected in african green monkey Vero assessed as inhibition of virus-induced cytopathicity after 3 days; type: functional, organism-based; procedure, shortened: as §2
Human alphaherpesvirus 3 [13] = experiment: Antiviral activity against thymidine kinase-deficient VZV 07/1 infected in human HEL cells assessed as reduction of virus-induced cytopathogenicity after 3 days; type: functional, organism-based; settings: Human alphaherpesvirus 3, 07/1, HEL, 72 h
Human alphaherpesvirus 3 [14] = experiment: Antiviral activity against VZV OKA expressing thymidine kinase infected in HEL cells assessed as inhibition of virus-induced cytopathogenicity after 3 days; type: functional, cell-based; settings: Human alphaherpesvirus 3, strain Oka vaccine, 72 h
Human alphaherpesvirus 1 [15] = experiment: Antiviral activity against HSV1 KOS infected in HEL assessed as inhibition of virus-induced cytopathicity after 3 days; type: functional, organism-based; settings: Human alphaherpesvirus 1, KOS, 72 h
Felid alphaherpesvirus 1 = experiment: Antiviral activity against Feline herpesvirus infected in CRFK cells assessed as inhibition of virus-induced cytopathicity after 3 days; type: functional, organism-based; settings: Felid alphaherpesvirus 1, CRFK, 72 h
[16] = Cytotoxicity against CRFK cells after 3 days; type: cell-based, Felis catus; settings: cat

SMILES	pEC50 (Vaccinia virus)	Activity (Influenza A virus [1])	MCC at 72 h [2]	pEC50 [3]	Activity [4]	Activity [5]	Activity (Sindbis virus)	Activity (Influenza A virus [6])	Activity [8]	Activity [10]	Activity (Human respirovirus 3)	Activity (Coxsackievirus B4)	CC50 at 72 h [11]	pEC50 (Human alphaherpesvirus 2)	pEC50 (Human alphaherpesvirus 1 [12])	Activity (Influenza B virus)	Activity (Punta Toro virus)	pEC50 (Human alphaherpesvirus 3 [13])	pEC50 (Human alphaherpesvirus 3 [14])	pEC50 (Human alphaherpesvirus 1 [15])	other results
CC(C)(C)C(=O)OCOP(=O)(C/C=C/Cn1cnc2c(N)nc(N)nc21)OCOC(=O)C(C)(C)C	< 4.70	inactive	> 100 µM	5.20	inactive	inactive	inactive	inactive	inactive	inactive	inactive	inactive	36 µM	4.70	4.70	inactive	inactive	4.92	5.17	4.70	pIC50 (CCRF-CEM): 4.34; pIC50 (HeLa): 3.89; selectivity ratio [7]: 7.3; pEC50 [9]: 5.18; pIC50 (L1210): 3.89
CC(C)(C)C(=O)OCOP(=O)(C/C=C/Cn1cnc2c(=O)[nH]c(N)nc21)OCOC(=O)C(C)(C)C	4.00	inactive	> 100 µM		inactive	inactive	inactive	inactive	inactive	inactive	inactive	inactive	4.1 µM	5.11	5.24	inactive	inactive	6.10	5.98	5.41	pEC50 (Felid alphaherpesvirus 1): 4.96; CC50 at 72 h [16]: > 100 µM
Nc1nc2c(ncn2COC(CO)CO)c(=O)[nH]1 [GANCICLOVIR]																					pEC50 (Felid alphaherpesvirus 1): 5.92; CC50 at 72 h [16]: > 100 µM
CCCCNc1nc(N)nc2c1ncn2C/C=C/CP(=O)(OCOC(=O)C(C)(C)C)OCOC(=O)C(C)(C)C	< 4.00	inactive	> 100 µM		inactive	inactive	inactive	inactive	inactive	inactive	inactive	inactive	60 µM	< 4.00	< 4.00	inactive	inactive	4.36	4.49	< 4.00	
CC(C)(C)C(=O)OCOP(=O)(C/C=C/Cn1cnc2c(NC3CC3)nc(N)nc21)OCOC(=O)C(C)(C)C	4.70	inactive	> 100 µM		inactive	inactive	inactive	inactive	inactive	inactive	inactive	inactive	2.3 µM	5.14	4.79	inactive	inactive	6.10	6.10	4.79	
COc1nc(N)nc2c1ncn2C/C=C/CP(=O)(OCOC(=O)C(C)(C)C)OCOC(=O)C(C)(C)C	4.80	inactive	> 100 µM	6.55	inactive	inactive	inactive	inactive	inactive	inactive	inactive	inactive	1.6 µM	5.19	5.12	inactive	inactive	6.30	7.00	5.22	pIC50 (CCRF-CEM): 5.10; pIC50 (HeLa): 4.43; selectivity ratio [7]: 28.5; pEC50 [9]: < 6.40; pIC50 (L1210): 4.43
